Assay results taken from paper PMC12243159 (RSC Medicinal Chemistry, 2025).

Columns and labels:
Assay type in all cases: biochemical
hCA II = hCA II (Homo sapiens, UniProt P00918); assay: stopped-flow CO2 hydration assay, hCA II
In short: (§1)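 Recombinant in-house enzyme, preincubated 15 min at room temperature with inhibitor. Inhibitor stock was 0.1 mM in water, diluted down to 0.01 nM. CO₂ (1.7–17 mM) hydration was followed by stopped-flow with 0.2 mM phenol red at 557 nm, in 20 mM HEPES pH 7.5 with 20 mM Na₂SO₄, over 10–100 s. Initial rates came from six traces and were corrected for the uncatalysed rate. Ki was obtained by non-linear least squares, mean of ≥3 measurements.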

hCA IX = hCA IX (Homo sapiens, UniProt Q16790); assay: stopped-flow CO2 hydration assay, hCA IX; conditions: for SI I/IX: ratio of KI hCA I to KI hCA IX; for SI II/IX: ratio of KI hCA II to KI hCA IX
hCA I = hCA I (Homo sapiens, UniProt P00915); assay: stopped-flow CO2 hydration assay, hCA I
Sequence of hCA I (P00915 whole entry): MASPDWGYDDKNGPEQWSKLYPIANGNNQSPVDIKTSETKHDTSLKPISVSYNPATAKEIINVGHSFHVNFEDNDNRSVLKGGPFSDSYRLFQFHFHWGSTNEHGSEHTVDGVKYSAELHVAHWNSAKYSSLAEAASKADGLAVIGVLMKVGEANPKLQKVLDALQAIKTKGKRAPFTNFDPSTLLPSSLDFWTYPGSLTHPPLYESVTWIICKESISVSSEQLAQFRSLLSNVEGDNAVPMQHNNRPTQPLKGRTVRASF
In short: as §1

hCA XII = hCA XII (Homo sapiens, UniProt O43570); assay: stopped-flow CO2 hydration assay, hCA XII; conditions: for Ki: KI hCA XII; for SI I/XII: ratio of KI hCA I to KI hCA XII; for SI II/XII: ratio of KI hCA II to KI hCA XII
Sequence of hCA XII (O43570 25-354): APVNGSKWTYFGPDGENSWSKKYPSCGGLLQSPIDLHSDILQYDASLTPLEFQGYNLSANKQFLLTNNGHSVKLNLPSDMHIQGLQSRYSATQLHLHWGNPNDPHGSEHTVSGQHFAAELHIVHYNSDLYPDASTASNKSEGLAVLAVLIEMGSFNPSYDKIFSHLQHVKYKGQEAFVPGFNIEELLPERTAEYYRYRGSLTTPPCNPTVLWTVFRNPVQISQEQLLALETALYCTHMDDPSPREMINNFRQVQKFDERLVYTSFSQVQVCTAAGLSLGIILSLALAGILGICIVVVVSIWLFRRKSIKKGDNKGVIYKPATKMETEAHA

SMILES | Ki (hCA II) [nM] | Ki (hCA IX) [nM] | SI I/IX (hCA IX) | SI II/IX (hCA IX) | Ki (hCA I) [nM] | Ki (hCA XII; stopped-flow hydration assay) [nM] | SI I/XII (hCA XII) | SI II/XII (hCA XII) | KI hCA XII (hCA XII; stopped-flow hydration assay)
COCCOc1cc2ncnc(Nc3cccc(-c4cn(CCOCCOCCOCCNC(=O)Nc5cccc(S(N)(=O)=O)c5)nn4)c3)c2cc1OCCOC [compound 7a, 3-(3-(2-(2-(2-(2-(4-(3-((6,7-Bis(2-methoxyethoxy)quinazolin-4-yl)amino)phenyl)-1H-1,2,3-triazol-1-yl)ethoxy)ethoxy)ethoxy)ethyl)ureido)benzenesulfonamide] | 723 | 285 | 164 | 2.54 | 46500 | 58.9 | 790 | 12.3 | –
COCCOc1cc2ncnc(Nc3cccc(-c4cn(CCOCCOCCOCCNC(=O)Nc5ccc(S(N)(=O)=O)cc5)nn4)c3)c2cc1OCCOC [compound 7b, 4-(3-(2-(2-(2-(2-(4-(3-((6,7-Bis(2-methoxyethoxy)quinazolin-4-yl)amino)phenyl)-1H-1,2,3-triazol-1-yl)ethoxy)ethoxy)ethoxy)ethyl)ureido)benzenesulfonamide] | 950 | 1120 | 32.1 | 0.85 | 36100 | 57.4 | 628 | 16.6 | –
COCCOc1cc2ncnc(Nc3cccc(-c4cn(CCOCCOCCOCCNC(=S)Nc5cccc(S(N)(=O)=O)c5)nn4)c3)c2cc1OCCOC [compound 8a, 3-(3-(2-(2-(2-(2-(4-(3-((6,7-Bis(2-methoxyethoxy)quinazolin-4-yl)amino)phenyl)-1H-1,2,3-triazol-1-yl)ethoxy)ethoxy)ethoxy)ethyl)thioureido)benzenesulfonamide] | 3170 | 1920 | 23.8 | 1.65 | 45800 | 72 | 636 | 44.0 | –
COCCOc1cc2ncnc(Nc3cccc(-c4cn(CCOCCOCCOCCNC(=S)Nc5ccc(S(N)(=O)=O)cc5)nn4)c3)c2cc1OCCOC [compound 8b, 4-(3-(2-(2-(2-(2-(4-(3-((6,7-Bis(2-methoxyethoxy)quinazolin-4-yl)amino)phenyl)-1H-1,2,3-triazol-1-yl)ethoxy)ethoxy)ethoxy)ethyl)thioureido)benzenesulfonamide] | 135 | 112 | 28 | 1.2 | 3140 | 5.33 | 590 | 25.4 | –
COCCOc1cc2ncnc(Nc3cccc(-c4cn(CCOCCOCCOCCNC(=S)NCc5ccc(S(N)(=O)=O)cc5)nn4)c3)c2cc1OCCOC [compound 8c, 4-(15-(4-(3-((6,7-Bis(2-methoxyethoxy)quinazolin-4-yl)amino)phenyl)-1H-1,2,3-triazol-1-yl)-3-thioxo-7,10,13-trioxa-2,4-diazapentadecyl)benzenesulfonamide] | 1150 | 26 | 127 | 44.57 | 3280 | 69.7 | 47.0 | 16.5 | –
COCCOc1cc2ncnc(Nc3cccc(-c4cn(CCOCCOCCOCCNC(=S)NCCc5ccc(S(N)(=O)=O)cc5)nn4)c3)c2cc1OCCOC [compound 8d, 4-(16-(4-(3-((6,7-Bis(2-methoxyethoxy)quinazolin-4-yl)amino)phenyl)-1H-1,2,3-triazol-1-yl)-4-thioxo-8,11,14-trioxa-3,5-diazahexadecyl)benzenesulfonamide] | 106 | 28 | 32.6 | 3.73 | 923 | 6.49 | 142 | 16.3 | –
COCCOc1cc2ncnc(Nc3cccc(-c4cn(CCOCCOCCOCCNC(=S)Nc5ccc(S(N)(=O)=O)c(C)c5Br)nn4)c3)c2cc1OCCOC [compound 9, 4-(3-(2-(2-(2-(2-(4-(3-((6,7-Bis(2-methoxyethoxy)quinazolin-4-yl)amino)phenyl)-1H-1,2,3-triazol-1-yl)ethoxy)ethoxy)ethoxy)ethyl)thioureido)-3-bromo-2-methylbenzenesulfonamide] | 531 | 1340 | 3.65 | 0.39 | 4910 | 69.8 | 70.3 | 7.61 | –
COCCOc1cc2ncnc(Nc3cccc(-c4cn(CCOCCOCCOCCOCCOCCC(=O)NCc5ccc(S(N)(=O)=O)cc5)nn4)c3)c2cc1OCCOC [compound 10a, 1-(4-(3-((6,7-Bis(2-methoxyethoxy)quinazolin-4-yl)amino)phenyl)-1H-1,2,3-triazol-1-yl)-N-(4-sulfamoylbenzyl)-3,6,9,12,15-pentaoxaoctadecan-18-amide] | 253 | 4160 | 0.22 | 0.06 | 903 | 3300 | 0.27 | 0.08 | –
COCCOc1cc2ncnc(Nc3cccc(-c4cn(CCOCCOCCOCCOCCOCCC(=O)NCCOc5ccc6oc(=O)ccc6c5)nn4)c3)c2cc1OCCOC [compound 11, 1-(4-(3-((6,7-Bis(2-methoxyethoxy)quinazoline-4-yl)amino)phenyl)-1H-1,2,3-triazol-1-yl)-N-(2-((2-oxo-2H-chromen-6-yl)oxy)ethyl)-3,6,9,12,15-pentaoxaoctadecan-18-amide] | 33700 | 4680 | 15.0 | 7.21 | 70100 | – | – | – | no activity
COCCOc1cc2ncnc(Nc3cccc(-c4cn(CCOCCOCCOCCOCCOCCNC(=O)Nc5ccc6oc(=O)ccc6c5)nn4)c3)c2cc1OCCOC [compound 13, 1-(17-(4-(3-((6,7-Bis(2-methoxyethoxy)quinazolin-4-yl)amino)phenyl)-1H-1,2,3-triazol-1-yl)-3,6,9,12,15-pentaoxaheptadecyl)-3-(2-oxo-2H-chromen-6-yl)urea] | 11400 | 242 | 117 | 46.9 | 28300 | 8060 | 3.51 | 1.41 | –

Now from value to molecule:

Ki (hCA II) [nM] | Ki (hCA IX) [nM] | SI I/IX (hCA IX) | SI II/IX (hCA IX) | Ki (hCA I) [nM] | Ki (hCA XII; stopped-flow hydration assay) [nM] | SI I/XII (hCA XII) | SI II/XII (hCA XII) | KI hCA XII (hCA XII; stopped-flow hydration assay) | SMILES
1020 | 4470 | 15.7 | 0.23 | 70100 | 6400 | 11.0 | 0.16 | – | COCCOc1cc2ncnc(Nc3cccc(-c4cn(CCOCCOCCOCCOCCOCCNC(=O)Nc5cccc(S(N)(=O)=O)c5)nn4)c3)c2cc1OCCOC [compound 12a, 3-(3-(17-(4-(3-((6,7-Bis(2-methoxyethoxy)quinazoline-4-yl)amino)phenyl)-1H-1,2,3-triazol-1-yl)-3,6,9,12,15-pentaoxaheptadecyl)ureido)benzenesulfonamide]
90.8 | 5620 | 4.41 | 0.02 | 24800 | 75.3 | 329 | 1.21 | – | COCCOc1cc2ncnc(Nc3cccc(-c4cn(CCOCCOCCOCCOCCOCCNC(=O)Nc5ccc(S(N)(=O)=O)cc5)nn4)c3)c2cc1OCCOC [compound 12b, 4-(3-(17-(4-(3-((6,7-Bis(2-methoxyethoxy)quinazolin-4-yl)amino)phenyl)-1H-1,2,3-triazol-1-yl)-3,6,9,12,15-pentaoxaheptadecyl)ureido)benzenesulfonamide]
0.8 | 387 | 0.41 | 0.002 | 160 | 940 | 0.17 | 0.0008 | – | COCCOc1cc2ncnc(Nc3cccc(-c4cn(CCOCCOCCOCCOCCOCCNC(=O)NCc5ccc(S(N)(=O)=O)cc5)nn4)c3)c2cc1OCCOC [compound 12c, 4-(21-(4-(3-((6,7-Bis(2-methoxyethoxy)quinazoline-4-yl)amino)phenyl)-1H-1,2,3-triazol-1-yl)-3-oxo-7,10,13,16,19-pentaoxa-2,4-diazahenicosyl)benzenesulfonamide]
9710 | 4930 | 8.79 | 1.97 | 43300 | 1520 | 28.4 | 6.38 | – | COCCOc1cc2ncnc(Nc3cccc(-c4cn(CCOCCOCCOCCOCCOCCNC(=S)Nc5ccc(S(N)(=O)=O)cc5)nn4)c3)c2cc1OCCOC [compound 14b, 4-(3-(17-(4-(3-((6,7-Bis(2-methoxyethoxy)quinazolin-4-yl)amino)phenyl)-1H-1,2,3-triazol-1-yl)-3,6,9,12,15-pentaoxaheptadecyl)thioureido)benzenesulfonamide]
1010 | 3730 | 1.33 | 0.27 | 4980 | 665 | 7.48 | 1.52 | – | COCCOc1cc2ncnc(Nc3cccc(-c4cn(CCOCCOCCOCCOCCOCCNC(=S)NCc5ccc(S(N)(=O)=O)cc5)nn4)c3)c2cc1OCCOC [compound 14c, 4-(21-(4-(3-((6,7-Bis(2-methoxyethoxy)quinazoline-4-yl)amino)phenyl)-1H-1,2,3-triazol-1-yl)-3-thioxo-7,10,13,16,19-pentaoxa-2,4-diazahenicosyl)benzenesulfonamide]
